# Laboratory results as given in ChEMBL document CHEMBL1127687, “Benzoxazolamines and benzothiazolamines: potent, enantioselective inhibitors of leukotriene biosynthesis with a novel mechanism of action” (J Med Chem, 1994).
# Species: Homo sapiens
# Test: Inhibitory activity of Ca-ionophore-A23187-induced Leukotriene B4 (LTB4) release in human polymorphonuclear leukocytes at the dose of 1 micro M concentration
# Type: functional
# Settings: not given
# Method in brief: (§1)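 Human PMNs isolated from heparinized blood of healthy, medication-free donors (dextran sedimentation, Ficoll–Paque). DMSO stocks diluted into Ca/Mg-free Dulbecco's PBS. Cells (2.5 × 10^6/mL, PBS with Ca2+/Mg2+) preincubated with compound 15 min at 28 °C with shaking, then stimulated 10 min with A23187 (2.5 μM final). Stopped with EGTA (10 mM final), centrifuged, supernatant LTB4 measured by RIA.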
row,SMILES,Inhibition
1,CCOC(=O)C(Cc1cncn1CC)Nc1nc2cc(C(C)C)ccc2o1 (configuration not stated),59%
2,CCOC(=O)C(Cc1c[nH]cn1)Nc1nc2cc(C(C)C)ccc2o1 (configuration not stated),26%

# Species: Homo sapiens
# Test: Inhibitory activity of Ca-ionophore-A23187-induced Leukotriene B4 (LTB4) release in human polymorphonuclear leukocytes at the dose of 3 micro M concentration
# Type: functional
# Settings: not given
# Method in brief: as §1
row,SMILES,Inhibition
1,NC(=O)c1ccc2oc(NC(CC3CCCCC3)c3ccccc3)nc2c1 (configuration not stated),35%
2,O=S1(=O)CCN(CC(Nc2nc3cc(Cl)ccc3o2)c2ccccc2)CC1 (configuration not stated),46%
3,CCOC(=O)C(Cc1ccccc1)Cc1nc2ccccc2s1 (configuration not stated),56%
4,O=[N+]([O-])c1ccc2oc(NC(Cc3ccc(O)cc3)c3ccccn3)nc2c1 (configuration not stated),27%
5,O=C(O)C(Cc1ccccc1)Nc1nc2ccccc2s1 (configuration not stated),-19%
6,CCOC(=O)C(Nc1nc2ccccc2s1)c1ccccc1 (configuration not stated),61%

# Same assay, conditions: in the assay text read “0.3 micro M” for “3 micro M”
row,SMILES,Inhibition
1,OCc1ccc2oc(NC(CC3CCCCC3)c3ccccc3)nc2c1 (configuration not stated),41%

# Species: Homo sapiens
# Test: Inhibitory activity of Ca-ionophore-A23187-induced Leukotriene B4 (LTB4) release in human polymorphonuclear leukocytes
# Type: functional
# Settings: not given
# Method in brief: as §1
IC50,SMILES,Inhibition
0.34 µM,c1ccc(C(CC2CCCCC2)Nc2nc3ccccc3o2)cc1 (stereo in doubt; 26c),
0.02 µM,Fc1ccc(CC(Nc2nc3cc(Cl)ccc3o2)c2ccccn2)cc1 (stereo in doubt; 59a),
0.32 µM,Fc1ccc(CC(Nc2nc3cc(Cl)ccc3o2)c2ccccn2)cc1 (stereo in doubt; 59c),
,CN1CCN(CC(Nc2nc3cc(Cl)ccc3o2)c2ccccc2)CC1 (configuration not stated),21%
0.006 µM,c1ccc(C(CC2CCCCC2)Nc2nc3ccccc3o2)cc1 (stereo in doubt; 26b),
0.008 µM,c1ccc(C(CC2CCCCC2)Nc2nc3ccccc3o2)cc1 (stereo in doubt; 26a),

# Same assay, conditions: Homo sapiens
row,IC50,SMILES
1,0.18 µM,CCCCc1ccc2nc(NC(Cc3ccc(Cl)cc3)C(=O)OCC)sc2c1 (configuration not stated)
2,0.078 µM,CC(=O)Nc1ccc2oc(NC(CC3CCCCC3)c3ccccc3)nc2c1 (configuration not stated)
3,0.52 µM,CCOC(=O)C(CCc1ccccc1)Nc1nc2ccccc2s1 (configuration not stated)
4,0.014 µM,COc1ccc(CC(Nc2nc3cc([N+](=O)[O-])ccc3o2)c2ccccn2)cc1 (configuration not stated)
5,0.17 µM,c1ccc(CC(Nc2nc3ccccc3s2)c2ccccc2)cc1 (configuration not stated)
6,0.048 µM,Clc1ccc2oc(NC(CN3CCSCC3)c3ccccc3)nc2c1 (configuration not stated)
7,0.05 µM,CN(C)S(=O)(=O)c1ccc2oc(NC(Cc3ccc(F)cc3)c3ccccn3)nc2c1 (configuration not stated)
8,0.17 µM,Fc1ccc(C(CC2CCCCC2)Nc2nc3ccccc3o2)cc1 (configuration not stated)
9,0.17 µM,CN(C)C(=O)c1ccc2oc(NC(CC3CCCCC3)c3ccccc3)nc2c1 (configuration not stated)
10,0.0005 µM,CCOC(=O)C(Cc1ccccc1)Nc1nc2cc(C(C)C)ccc2o1 (configuration not stated)
11,0.012 µM,CCOC(=O)C(Cc1ccccc1)Nc1nc2cc(CC)ccc2s1 (configuration not stated)
12,0.015 µM,N#Cc1ccc2oc(NC(CC3CCCCC3)c3ccccc3)nc2c1 (configuration not stated)
13,0.029 µM,CC(C)c1ccc2oc(NC(Cc3ccc(Cl)cc3)c3ccccn3)nc2c1 (configuration not stated)
14,0.013 µM,CSCC(Cc1ccccc1)Nc1nc2cc(C(C)C)ccc2o1 (configuration not stated)
15,0.15 µM,CCOC(=O)C(Cc1ccc(Br)cc1)Nc1nc2ccccc2s1 (configuration not stated)
16,0.012 µM,CC(C)c1ccc2oc(NC(Cc3ccc(F)cc3)c3ccccn3)nc2c1 (configuration not stated)
17,0.023 µM,Clc1ccc2oc(NC(Cc3ccccc3)c3ccccc3)nc2c1 (configuration not stated)
18,0.1 µM,COC(=O)[C@@H](CC1CCCCC1)Nc1nc2ccccc2o1
19,0.051 µM,c1ccc(CC(Nc2nc3ccccc3o2)c2ccccc2)cc1 (configuration not stated)
20,0.15 µM,CCOC(=O)[C@H](Cc1ccccc1)Nc1nc2ccccc2o1
21,0.23 µM,CCOC(=O)C(Cc1ccc(Cl)cc1)Nc1nc2ccc(OC)cc2s1 (configuration not stated)

row,IC50,SMILES
1,0.02 µM,Cc1ccc2oc(NC(CC3CCCCC3)c3cccnc3)nc2c1 (configuration not stated)
2,1 µM,CCOC(=O)C(Cc1ccccc1)N(C)c1nc2ccccc2s1 (configuration not stated)
3,0.17 µM,CCCOCC(Cc1ccc(F)cc1)Nc1nc2cc(C(C)C)ccc2o1 (configuration not stated)
4,0.011 µM,COc1ccc2oc(NC(Cc3ccc(F)cc3)c3ccccn3)nc2c1 (configuration not stated)
5,0.04 µM,Cc1ccc2oc(N[C@H](CC3CCCCC3)c3ccccn3)nc2c1
6,0.36 µM,CCOC(=O)C(Cc1ccccc1)Nc1nc2ccccc2s1 (configuration not stated)
7,1.5 µM,CCOC(=O)[C@@H](Cc1ccccc1)Nc1nc2ccccc2o1
8,0.22 µM,CCOC(=O)C(Cc1ccccc1)Nc1nc2ccc(C(C)C)cc2o1 (configuration not stated)
9,0.23 µM,CCOC(=O)[C@H](Cc1ccccc1)Nc1nc2ccccc2s1
10,0.19 µM,Cc1ccc2oc(NC(CC3CCCCC3)c3ccncc3)nc2c1 (configuration not stated)
11,0.017 µM,COCC(Cc1ccc(F)cc1)Nc1nc2cc(C(C)C)ccc2o1 (configuration not stated)
12,0.045 µM,CCOC(=O)c1ccc2oc(NC(CC3CCCCC3)c3ccccc3)nc2c1 (configuration not stated)
13,0.24 µM,CCOC(=O)C(Cc1ccccc1)Nc1nc2ccc(CC)cc2s1 (configuration not stated)
14,0.2 µM,CCOC(=O)C(Cc1ccc(Cl)cc1)Nc1nc2ccccc2s1 (configuration not stated)
15,0.03 µM,Fc1ccc(CC(Nc2nc3cc(F)c(F)cc3o2)c2ccccn2)cc1 (configuration not stated)
16,0.016 µM,CCOC(=O)C(Cc1csc(C)n1)Nc1nc2cc(C(C)C)ccc2o1 (configuration not stated)
17,0.052 µM,CC(C)c1ccc2oc(NC(CN3CCOCC3)c3ccccc3)nc2c1 (configuration not stated)
18,0.004 µM,Cc1ccc2oc(NC(CC3CCCCC3)c3ccccn3)nc2c1 (configuration not stated)
19,0.008 µM,Fc1ccc(CC(Nc2nc3cc(C(F)(F)F)ccc3o2)c2ccccn2)cc1 (configuration not stated)
20,0.16 µM,CS(=O)(=O)Nc1ccc2oc(NC(CC3CCCCC3)c3ccccc3)nc2c1 (configuration not stated)
21,0.009 µM,COc1ccc2oc(NC(Cc3ccccc3)c3ccccc3)nc2c1 (configuration not stated)

row,IC50,SMILES
1,0.33 µM,CCOC(=O)C(Cc1ccc(Cl)cc1)Nc1nc2ccc(C(C)C)cc2s1 (configuration not stated)
2,0.001 µM,Cc1ccc2oc(N[C@@H](CC3CCCCC3)c3ccccn3)nc2c1 [ONTAZOLAST]
3,0.44 µM,Cc1noc(C(Cc2ccc(F)cc2)Nc2nc3cc(C(C)C)ccc3o2)n1 (configuration not stated)
4,0.3 µM,Cc1cccc(C(CC2CCCCC2)Nc2nc3ccccc3o2)c1 (configuration not stated)
5,0.027 µM,CCOC(=O)c1ccc2oc(NC(Cc3ccc(F)cc3)c3ccccn3)nc2c1 (configuration not stated)
6,0.35 µM,CC(=O)C(Cc1ccccc1)Nc1nc2ccc(C(C)C)cc2o1 (configuration not stated)
7,0.072 µM,CNC(=O)C(CC1CCCCC1)Nc1nc2cc(C)ccc2o1 (configuration not stated)
8,0.33 µM,CCOC(=O)C(Cc1ccc(F)cc1)Nc1nc2ccccc2s1 (configuration not stated)
9,0.021 µM,Fc1ccc(CC(Nc2nc3cc(F)ccc3o2)c2ccccn2)cc1 (configuration not stated)
10,0.016 µM,O=[N+]([O-])c1ccc2oc(NC(Cc3ccc(F)cc3)c3ccccn3)nc2c1 (configuration not stated)
11,0.041 µM,CCOCC(Cc1ccc(F)cc1)Nc1nc2cc(C(C)C)ccc2o1 (configuration not stated)
12,0.005 µM,CC(C)c1ccc2oc(NC(Cc3cccc(Cl)c3)c3ccccn3)nc2c1 (configuration not stated)
13,0.15 µM,O=C(O)c1ccc2oc(NC(CC3CCCCC3)c3ccccc3)nc2c1 (configuration not stated)
14,0.55 µM,COc1ccc(C(CC2CCCCC2)Nc2nc3ccccc3o2)cc1 (configuration not stated)
15,0.029 µM,Cc1nc(CC(Nc2nc3cc(C(C)C)ccc3o2)c2ccccn2)cs1 (configuration not stated)
16,0.005 µM,COC(=O)[C@H](CC1CCCCC1)Nc1nc2ccccc2o1
17,0.08 µM,Clc1ccccc1C(CC1CCCCC1)Nc1nc2ccccc2o1 (configuration not stated)
18,1.2 µM,CC(C)c1ccc2oc(N[C@H](CN3CCCCC3)c3ccccc3)nc2c1
19,0.006 µM,CC(C)c1ccc2oc(NC(CC3CCCCC3)c3ccccc3)nc2c1 (configuration not stated)
20,0.1 µM,CC(C)c1ccc2oc(N[C@@H](CN3CCCCC3)c3ccccc3)nc2c1
